Test results taken from ChEMBL document CHEMBL1133980, “New inhibitors of the thioredoxin-thioredoxin reductase system based on a naphthoquinone spiroketal natural product lead” (Bioorg Med Chem Lett, 2001).

Legend:
[1] = test system: MDA-MB-231; experiment: Ability to inhibit the growth of MDA-MB-231 cell line; type: functional, cell-based; conditions: Homo sapiens
Outline: (§1)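 MCF-7 (ER+, p53 replete) and MDA-MB-231 (ER−, p53 deficient) human breast cancer cells were seeded at 4000/well and left to attach overnight. They were then exposed to compound (0.1–30 μM) or 0.1% DMSO vehicle for 72 h. Medium was changed to serum-free medium with 0.1% MTT, incubated 3 h in the dark, and cell number read at 540 nm.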

[2] = test system: MCF7; experiment: Ability to inhibit the growth of MCF-7 cell line; type: functional, cell-based; conditions: Homo sapiens; outline: as §1
[3] = molecular target: T1, Thioredoxin reductase (Homo sapiens, UniProt Q16881+Q9NNW7+Q86VQ6); experiment: Inhibition of thioredoxin reductase; type: protein assay
Outline: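 Human placental TrxR (final 1.0 μM) in HEPES pH 7.2/EDTA buffer was added to diluted compound. Reaction started with NADPH (final 1 mM) and DTNB (final 10 mM) at 37 °C. A405 for DTNB reduction read every 10 s and initial rates taken. IC50 from five concentrations (0.1–50 μM).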

[4] = molecular target: T1, Thioredoxin reductase; experiment: Inhibition of thioredoxin-1/thioredoxin reductase system; type: functional
Outline: (§2)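 Insulin reduction by human placental TrxR plus recombinant human Trx-1 (final 1.0 μM TrxR, 0.8 μM Trx-1) in 100 mM HEPES pH 7.2, 5 mM EDTA with 1 mM NADPH and 2.5 mg/mL bovine insulin, 30 min, 37 °C. Stopped with 6 M guanidine-HCl/Tris pH 8.0/10 mM DTNB; A405 read. IC50 from five concentrations (0.1–50 μM).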

[5] = Compound was tested for its ability to inhibit thioredoxin-1/thioredoxin reductase system; design: species or system Homo sapiens; outline: as §2

| IC50 [1] | IC50 [2] | IC50 [3] | IC50 [4] | IC50 [5] | Compound |
| --- | --- | --- | --- | --- | --- |
| 5.2 µM | 5.5 µM | > 50 µM | 42.4 µM |  | O=C1C=CC2(Oc3cccc4cccc(c34)O2)c2cccc(OCc3ccc(-c4cccc(C(F)(F)F)c4)o3)c21 |
| 5 µM | 4.4 µM | > 50 µM | 40.2 µM |  | COc1cccc2c1C(=O)C=CC21OCCCO1 |
| 8 µM | > 10 µM | > 50 µM | > 50 µM |  | O=C1C=CC2(Oc3cccc4cccc(c34)O2)c2cccc(OCc3ccc(Cl)cc3)c21 |
| 5.3 µM | 4.3 µM |  | > 50 µM |  | C/C=C(\C)COc1cccc2c1C(=O)C=CC21Oc2cccc3cccc(c23)O1 |
| 2.8 µM | 2 µM | > 50 µM | 41.8 µM |  | O=C1C=CC2(Oc3cccc4cccc(c34)O2)c2cccc(OCc3ccccn3)c21 |
| > 10 µM | > 10 µM | > 50 µM | > 50 µM |  | O=C1C=CC2(Oc3cccc4cccc(c34)O2)c2cccc(OCc3ccc(-c4cccc(Cl)c4)o3)c21 |
| 8.2 µM | 7.8 µM | > 50 µM | 4.8 µM |  | C=C(C)COc1cccc2c1C(=O)C=CC21Oc2cccc3cccc(c23)O1 |
| 2.9 µM | 1.3 µM |  | > 50 µM |  | C/C=C/COc1cccc2c1C(=O)C=CC21Oc2cccc3cccc(c23)O1 |
| 2.5 µM | 1.1 µM |  | > 50 µM |  | O=C1C=CC2(Oc3cccc4cccc(c34)O2)c2cccc(OCc3ccco3)c21 |
| 3.4 µM | 1.3 µM |  | 44 µM |  | O=C1C=CC2(Oc3cccc4cccc(c34)O2)C23OC12CCCC3=O (configuration not stated) |
| 8.2 µM | 4.6 µM |  | > 50 µM |  | O=C1[C@@H]2O[C@@H]2C2(Oc3cccc4cccc(c34)O2)[C@@]23O[C@@]12CCCC3=O |
| 7.3 µM | 8 µM | > 50 µM | > 50 µM |  | O=C1C=CC2(Oc3cccc4cccc(c34)O2)c2cccc(OCc3ccncc3)c21 |
| 9.3 µM | > 10 µM | > 50 µM | > 50 µM |  | O=C1C=CC2(Oc3cccc4cccc(c34)O2)c2cccc(OCc3ccc(Br)cc3)c21 |
| 1.4 µM | 1.5 µM | > 50 µM | > 50 µM |  | O=C1C=CC2(Oc3cccc4cccc(c34)O2)c2cccc(OCc3cccnc3)c21 |
| 2.4 µM | 1 µM | 12 µM | 0.35 µM |  | O=C1C=CC2(Oc3cccc4cccc(c34)O2)c2cccc(O)c21 |
| 2.7 µM | 2 µM | > 50 µM | 23.2 µM |  | C=CCOc1cccc2c1C(=O)C=CC21Oc2cccc3cccc(c23)O1 |
| 9.2 µM | > 30 µM |  | > 50 µM |  | CC/C=C/CCOc1cccc2c1C(=O)C=CC21Oc2cccc3cccc(c23)O1 |
| 4.9 µM | 5 µM | > 50 µM | > 50 µM |  | O=C1C=CC2(Oc3cccc4cccc(c34)O2)c2cccc(OCc3ccc(-c4ccccc4C(F)(F)F)o3)c21 |

| IC50 [1] | IC50 [2] | IC50 [3] | IC50 [4] | IC50 [5] | Compound |
| --- | --- | --- | --- | --- | --- |
| 2.7 µM | 2.3 µM |  | > 50 µM |  | COc1cccc(COc2cccc3c2C(=O)C=CC32Oc3cccc4cccc(c34)O2)c1 |
| 3.6 µM | 2 µM |  | > 50 µM |  | CC(C)=CCOc1cccc2c1C(=O)C=CC21Oc2cccc3cccc(c23)O1 |
| 4.6 µM | 3.9 µM |  | > 50 µM |  | O=C1C=CC2(Oc3cccc4cccc(c34)O2)c2cccc(OCCc3ccccc3)c21 |
| 6.4 µM | 3.8 µM |  | 2.1 µM |  | O=C1C=CC2(Oc3cccc4cccc(c34)O2)C2=C1CCCC2=O |
| 2.1 µM | 1.3 µM |  | 8 µM |  | O=C1C=CC2(Oc3cccc4cccc(c34)O2)C2=C1[C@@H](O)C1C3C=CC(C3)C1[C@H]2O (some centres not stated) |
| 2 µM | 1.5 µM | 13.5 µM | 4.5 µM |  | O=C1C=C[C@H](O)[C@@]23O[C@@]12C1(Oc2cccc4cccc(c24)O1)[C@@H]1O[C@@H]1[C@@H]3O |
| > 10 µM | > 10 µM | > 50 µM | > 50 µM |  | O=C1C=CC2(Oc3cccc4cccc(c34)O2)c2cccc(OCc3ccc(-c4ccccc4Cl)o3)c21 |
| 7.5 µM | 7.9 µM |  | > 50 µM |  | O=C1C=CC2(Oc3cccc4cccc(c34)O2)c2cccc(OC/C=C/c3ccccc3)c21 |
| 2 µM | 2 µM | > 50 µM | 23.2 µM |  | O=C1C=CC2(Oc3cccc4cccc(c34)O2)c2cccc(OCc3ccoc3)c21 |
| 2 µM | 4.6 µM |  |  | > 50 µM | CC(C)=CCC/C(C)=C/COc1cccc2c1C(=O)C=CC21Oc2cccc3cccc(c23)O1 |
| 13.6 µM | 13.4 µM |  | > 50 µM |  | CCCCCCOc1cccc2c1C(=O)C=CC21Oc2cccc3cccc(c23)O1 |
| 23 µM | 4.6 µM |  | 12.2 µM |  | O=C1CCCC2=C1C1(Oc3cccc4cccc(c34)O1)C1OC1C2=O (configuration not stated) |
| 2.9 µM | 2.8 µM |  | 13.5 µM |  | O=C1[C@@H]2O[C@@H]2C2(Oc3cccc4cccc(c34)O2)[C@]23O[C@]12CCCC3=O |
| 4.3 µM | 4.2 µM | 8.8 µM | 3.4 µM |  | O=C1C=CC2(OCCO2)c2cccc(O)c21 |
| 7.8 µM | 5.7 µM | 20.1 µM | 10.2 µM |  | O=C1C=CC2(Oc3cccc4cccc(c34)O2)c2cccc(OCc3ccc(-c4ccc(Br)cc4)o3)c21 |
| 4.5 µM | 1.9 µM |  | > 50 µM |  | C/C=C(/C)COc1cccc2c1C(=O)C=CC21Oc2cccc3cccc(c23)O1 |
| 4.7 µM | 4.3 µM | > 50 µM | 13.4 µM |  | C#CCOc1cccc2c1C(=O)C=CC21Oc2cccc3cccc(c23)O1 |
| 2.2 µM | 0.7 µM | > 50 µM | > 50 µM |  | COc1ccc(COc2cccc3c2C(=O)C=CC32Oc3cccc4cccc(c34)O2)cc1 |
